From ChEMBL document CHEMBL1142327, “2-Amino-N-pyrimidin-4-ylacetamides as A2A receptor antagonists: 2. Reduction of hERG activity, observed species selectivity, and structure-activity relationships” (J Med Chem, 2008) come the findings set out here.

Activity calls are given as the source filed them. The rule behind the calls is not given here.

A word on the Ki: it is the dissociation constant of the complex between target and ligand, obtained from inhibition or displacement. A low value points to a stronger hold on the target. As usually defined, the IC50 is the concentration needed to halve the response being measured. Higher therefore signals a need for much substance.

Data set [1] concerns the target Adenosine receptor A2a (Homo sapiens, UniProt P29274). Kind of data set: Displacement of [3H]-ZM 241385 from human adenosine A2A receptor expressed in HEK293 cell membrane. The data set is classed as cell membranes. (In general: Loss of bound radioactivity is the signal in a displacement assay; it reports binding, not function.)
The target of the next data set is T1, Adenosine receptor A1 (Homo sapiens, UniProt P30542).
T1 sequence (P30542 whole entry): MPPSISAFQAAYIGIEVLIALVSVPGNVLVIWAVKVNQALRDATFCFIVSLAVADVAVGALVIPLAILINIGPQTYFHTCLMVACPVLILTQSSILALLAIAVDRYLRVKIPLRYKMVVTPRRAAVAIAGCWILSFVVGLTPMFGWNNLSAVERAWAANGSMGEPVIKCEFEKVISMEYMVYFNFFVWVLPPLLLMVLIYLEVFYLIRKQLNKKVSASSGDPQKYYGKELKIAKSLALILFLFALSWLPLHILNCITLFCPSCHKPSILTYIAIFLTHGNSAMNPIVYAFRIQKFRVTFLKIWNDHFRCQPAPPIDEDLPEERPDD
Nature of the data set: Displacement of [3H]-DPCPX from human adenosine A1 receptor expressed in HEK293 cell membrane. Format: cell membranes. The essentials: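 Flp-In HEK293 cell line stably expressing the human receptor, crude membranes used at 1–2 µg protein. Pre-incubated 30 min at room temperature with 10 µg/mL adenosine deaminase. Then incubated 90 min with 1.0 nM [3H]-DPCPX and graded competitor in 50 mM Tris-HCl pH 7.4, 1 mM EDTA, 10 mM MgCl2. Nonspecific binding defined with 1 µM DPCPX. Separated by filtration on GF/C, counted by scintillation. Ki from IC50 via Cheng-Prusoff. Mean of at least two runs.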

The species named for another data set is Homo sapiens. Kind of data set: Selectivity ratio of Ki for human adenosine A1 receptor to Ki for human adenosine A2A receptor. The essentials: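 Stably transfected Flp-In HEK293 membranes with human A1 or A2A receptors (1–2 µg protein) were preincubated 30 min at room temp with adenosine deaminase. They were then incubated 90 min with competitor and 1.0 nM [3H]-DPCPX (A1) or 2.0 nM [3H]-ZM241385 (A2A). Nonspecific binding used 1 µM DPCPX or CGS15943. Filtration and scintillation counting followed. […] Ratio is A1 Ki/A2A Ki.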

The target of data set [2] is Adenosine receptor A2a (Rattus norvegicus, UniProt P30543). Nature of the data set: Displacement of [3H]-ZM 241385 from rat adenosine A2A receptor expressed in CHO cell membrane. The data set is classed as cell membranes.
Sequence of Adenosine receptor A2a (Rattus norvegicus, UniProt P30543) (P30543 whole entry): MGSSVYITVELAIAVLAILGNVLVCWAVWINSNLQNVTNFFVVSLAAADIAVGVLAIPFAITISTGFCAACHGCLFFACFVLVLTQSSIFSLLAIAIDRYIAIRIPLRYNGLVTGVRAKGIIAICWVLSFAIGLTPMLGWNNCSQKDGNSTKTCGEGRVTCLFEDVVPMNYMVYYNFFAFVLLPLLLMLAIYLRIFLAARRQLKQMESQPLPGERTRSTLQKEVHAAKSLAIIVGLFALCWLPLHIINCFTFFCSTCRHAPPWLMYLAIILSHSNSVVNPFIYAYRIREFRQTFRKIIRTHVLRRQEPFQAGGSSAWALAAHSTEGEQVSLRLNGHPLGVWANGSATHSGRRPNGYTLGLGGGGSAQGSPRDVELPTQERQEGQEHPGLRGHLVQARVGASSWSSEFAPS
Data set [3] has as its target Voltage-gated inwardly rectifying potassium channel KCNH2 (Homo sapiens, UniProt Q12809). Nature of the data set: Inhibition of human ERG potassium current expressed in HEK293 cells by patch-clamp technique. (In general: The patch-clamp technique gives a direct electrical read-out from membranes.)
Data set [4] can be described thus: Drug level in Wistar rat brain at 30 mg/kg, po after 2 hrs. Format: ADME, organism-based. Set-up: dose 30 mg/kg, route oral. The following applies: read-out: Drug uptake. The essentials: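 Male Wistar rats, ∼220 g. Oral dose of 30 mg/kg in 5% cremophor in sterile water (5 mL/kg), with haloperidol 1.5 mg/kg ip 1 h before the bar test. Brain collected 2 h after dosing. Half-brain homogenates centrifuged, supernatant analysed by LC-MS/MS (positive ESI, MRM). Quantified against brain-matrix calibration standards by internal-standard peak-area ratio on a 1/x-weighted linear curve.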

In a further data set the test system is Rattus norvegicus. Nature of the data set: Effect on haloperidol-induced catalepsy in Wistar rat at 30 mg/kg, po after 2 hrs. Format: functional, organism-based. Set-up: dose 30 mg/kg. The essentials: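 Male Wistar rats, ∼220 g, habituated 1 week, 24 per experiment. Oral dose of 30 mg/kg in 5% cremophor/sterile water (5 mL/kg) 2 h before testing, haloperidol 1.5 mg/kg ip 1 h before. Bar test: forepaws placed on 8.0 cm bar, three 30 s trials 3 min apart. Descent latency averaged per rat and compared with vehicle, p < 0.05.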

The target in the next data set is Cytochrome P450 2D6 (Homo sapiens, UniProt P10635). Nature of the data set: Inhibition of CYP2D6. Format: ADME.
Sequence of Cytochrome P450 2D6 (P10635 whole entry): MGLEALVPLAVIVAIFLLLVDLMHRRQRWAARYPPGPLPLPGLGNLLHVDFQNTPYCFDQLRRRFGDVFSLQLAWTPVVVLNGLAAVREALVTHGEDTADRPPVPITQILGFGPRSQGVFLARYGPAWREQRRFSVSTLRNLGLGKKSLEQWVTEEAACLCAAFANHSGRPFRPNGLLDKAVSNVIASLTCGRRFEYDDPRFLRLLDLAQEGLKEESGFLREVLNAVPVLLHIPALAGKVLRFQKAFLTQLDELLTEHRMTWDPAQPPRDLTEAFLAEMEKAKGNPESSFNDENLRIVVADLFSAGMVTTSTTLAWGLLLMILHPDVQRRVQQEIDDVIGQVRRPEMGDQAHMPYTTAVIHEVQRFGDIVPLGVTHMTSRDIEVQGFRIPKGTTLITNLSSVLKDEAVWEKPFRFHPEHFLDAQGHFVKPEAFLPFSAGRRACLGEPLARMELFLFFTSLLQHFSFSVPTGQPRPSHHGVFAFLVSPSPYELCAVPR
In another data set the target is Cytochrome P450 3A4 (Homo sapiens, UniProt P08684). Kind of data set: Inhibition of CYP3A4. Format: ADME.
Sequence of Cytochrome P450 3A4 (P08684 whole entry): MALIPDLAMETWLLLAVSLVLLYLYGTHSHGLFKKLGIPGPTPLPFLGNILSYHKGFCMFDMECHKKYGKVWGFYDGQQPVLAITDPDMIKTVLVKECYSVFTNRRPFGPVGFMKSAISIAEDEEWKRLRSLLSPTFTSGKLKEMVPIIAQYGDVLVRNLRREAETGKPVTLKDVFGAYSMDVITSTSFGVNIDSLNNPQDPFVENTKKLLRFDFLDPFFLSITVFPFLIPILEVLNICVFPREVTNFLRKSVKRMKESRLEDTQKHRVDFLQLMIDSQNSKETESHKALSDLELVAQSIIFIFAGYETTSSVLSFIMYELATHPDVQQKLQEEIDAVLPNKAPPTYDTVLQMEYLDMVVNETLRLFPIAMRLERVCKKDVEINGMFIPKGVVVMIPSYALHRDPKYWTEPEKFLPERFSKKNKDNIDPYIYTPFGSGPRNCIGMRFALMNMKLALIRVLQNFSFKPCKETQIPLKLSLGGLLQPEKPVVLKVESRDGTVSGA

Sequence of Adenosine receptor A2a (Homo sapiens, UniProt P29274) (P29274 whole entry): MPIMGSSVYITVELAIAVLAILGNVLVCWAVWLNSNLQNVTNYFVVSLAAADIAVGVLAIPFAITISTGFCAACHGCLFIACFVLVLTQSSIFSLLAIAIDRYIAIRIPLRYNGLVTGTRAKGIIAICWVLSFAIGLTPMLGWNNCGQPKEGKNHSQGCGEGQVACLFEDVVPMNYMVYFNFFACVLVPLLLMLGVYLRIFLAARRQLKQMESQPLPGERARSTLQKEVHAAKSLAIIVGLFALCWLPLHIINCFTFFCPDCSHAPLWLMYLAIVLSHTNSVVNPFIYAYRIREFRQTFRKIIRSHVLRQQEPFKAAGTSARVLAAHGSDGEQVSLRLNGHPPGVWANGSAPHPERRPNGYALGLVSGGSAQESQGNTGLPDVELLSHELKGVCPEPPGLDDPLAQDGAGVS
Sequence of Voltage-gated inwardly rectifying potassium channel KCNH2 (Q12809 whole entry): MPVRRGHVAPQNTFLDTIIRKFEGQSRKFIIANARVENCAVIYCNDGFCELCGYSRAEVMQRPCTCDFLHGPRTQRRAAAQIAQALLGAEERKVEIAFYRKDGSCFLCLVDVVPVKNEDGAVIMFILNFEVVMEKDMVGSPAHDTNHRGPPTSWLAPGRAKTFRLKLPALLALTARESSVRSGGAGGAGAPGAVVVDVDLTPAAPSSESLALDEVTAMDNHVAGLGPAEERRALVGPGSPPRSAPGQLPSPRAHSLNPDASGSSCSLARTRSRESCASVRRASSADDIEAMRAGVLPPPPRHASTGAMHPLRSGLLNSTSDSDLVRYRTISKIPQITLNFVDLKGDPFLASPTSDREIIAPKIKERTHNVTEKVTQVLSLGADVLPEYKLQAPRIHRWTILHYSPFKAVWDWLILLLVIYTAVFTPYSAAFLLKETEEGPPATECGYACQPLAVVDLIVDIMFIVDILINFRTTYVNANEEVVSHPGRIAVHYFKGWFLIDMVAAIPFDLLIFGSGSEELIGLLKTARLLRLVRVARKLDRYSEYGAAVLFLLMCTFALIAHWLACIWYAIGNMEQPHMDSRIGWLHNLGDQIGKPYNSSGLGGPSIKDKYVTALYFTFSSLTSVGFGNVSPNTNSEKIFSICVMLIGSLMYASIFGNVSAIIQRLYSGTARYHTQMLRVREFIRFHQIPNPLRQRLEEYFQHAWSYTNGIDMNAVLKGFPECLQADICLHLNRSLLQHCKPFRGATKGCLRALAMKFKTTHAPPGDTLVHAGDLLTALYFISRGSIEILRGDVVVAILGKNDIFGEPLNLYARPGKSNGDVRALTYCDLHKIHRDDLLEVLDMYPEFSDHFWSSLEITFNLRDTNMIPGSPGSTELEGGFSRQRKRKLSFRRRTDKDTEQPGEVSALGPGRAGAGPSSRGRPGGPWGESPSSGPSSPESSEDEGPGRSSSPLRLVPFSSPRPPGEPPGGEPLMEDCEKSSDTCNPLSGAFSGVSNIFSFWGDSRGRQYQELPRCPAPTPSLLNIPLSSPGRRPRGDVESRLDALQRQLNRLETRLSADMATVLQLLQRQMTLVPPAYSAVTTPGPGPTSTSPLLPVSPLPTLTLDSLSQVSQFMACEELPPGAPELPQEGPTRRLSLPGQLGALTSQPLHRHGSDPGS

In the case of `CCN[C@@H]1CCN(CC(=O)Nc2cc(-n3nc(C)cc3C)nc(-c3ccc(C)o3)n2)C1`, the values for the Ki on Adenosine receptor A2a [1] and on Adenosine receptor A1 were 3.8 nM and 270 nM, respectively. In addition, the Ratio Ki in the data set filed under Homo sapiens was 71.

As to `COC1CCN(CC(=O)Nc2cc(-n3nc(C)cc3C)nc(-c3ccc(C)o3)n2)CC1`, the Ki on Adenosine receptor A2a [1] turned out to be 15 nM; at Adenosine receptor A1, 1210 nM; on Adenosine receptor A2a [2], 1600 nM. Further, in the data set listed under Homo sapiens, the Ratio Ki turned out to be 81.

In the case of `Cc1cc(C)n(-c2cc(NC(=O)CN3CC[C@@H](CN(C)C)C3)nc(-c3ccc(C)o3)n2)n1`, the Ki on Adenosine receptor A2a [1] turned out to be 2.1 nM; on Adenosine receptor A1, 220 nM; at Adenosine receptor A2a [2], 27.8 nM.

Regarding `Cc1cc(C)n(-c2cc(NC(=O)CN3CC[C@H](N(C)C)C3)nc(-c3ccc(C)o3)n2)n1`, the results for the Ki at Adenosine receptor A2a [1], on Adenosine receptor A1 and at Adenosine receptor A2a [2] were 3.7 nM, 940 nM and 160 nM, respectively. Besides, the Ratio Ki in the data set listed under Homo sapiens worked out at 254. In data set [3], this molecule registered an IC50 of 600 nM. The concentration at 2 h in data set [4] is 1900 ng/g. The result with Rattus norvegicus was Active.

Consider `Cc1cc(C)n(-c2cc(NC(=O)CN3CC[C@H](OC(C)C)C3)nc(-c3ccc(C)o3)n2)n1`, for which the Ki is 86 nM at Adenosine receptor A2a [1] and 2300 nM at Adenosine receptor A1. For the same molecule, the Ratio Ki in the data set filed under Homo sapiens was determined as 27.

On to `CCN1CCN(CC(=O)Nc2cc(-n3nc(C)cc3C)nc(-c3ccc(C)o3)n2)CC1`, for which the inhibition constant (Ki) at Adenosine receptor A2a [1] was 11 nM; at Adenosine receptor A1, 1880 nM; at Adenosine receptor A2a [2], 270 nM. Besides, the Ratio Ki in the data set filed under Homo sapiens is 171.

Take `Cc1cc(C)n(-c2cc(NC(=O)CCN3CC[C@H](N(C)C)C3)nc(-c3ccc(C)o3)n2)n1`: the inhibition constant Ki at Adenosine receptor A2a [1] was 2.4 nM; at Adenosine receptor A1, 630 nM; at Adenosine receptor A2a [2] it was 41 nM. Besides, the Ratio Ki in the data set listed under Homo sapiens was determined as 263. In addition, the IC50 in [3] worked out at 2280 nM. Besides, the concentration at 2 h in data set [4] was found to be 250 ng/g. Also, in the data set on Rattus norvegicus, the outcome was Active.

Take `Cc1cc(C)n(-c2cc(NC(=O)CN3CCOCC3)nc(-c3ccc(C)o3)n2)n1`: the Ki came out at 5.7 nM on Adenosine receptor A2a [1], 500 nM at Adenosine receptor A1 and 430 nM on Adenosine receptor A2a [2]. In addition, in the data set listed under Homo sapiens, the Ratio Ki turned out to be 88.

As for `Cc1cc(C)n(-c2cc(NC(=O)CN3CC[C@H](CN(C)C)C3)nc(-c3ccc(C)o3)n2)n1`, the values for the inhibitory constant (Ki) on Adenosine receptor A2a [1], on Adenosine receptor A1 and at Adenosine receptor A2a [2] were 11 nM, 550 nM and 34 nM, respectively.

Take `Cc1cc(C)n(-c2cc(NC(=O)CN3CCC[C@@H](CN(C)C)C3)nc(-c3ccc(C)o3)n2)n1`: the Ki was 1.5 nM on Adenosine receptor A2a [1], 71 nM on Adenosine receptor A1 and 14 nM on Adenosine receptor A2a [2]. Moreover, the Ratio Ki in the data set listed under Homo sapiens was 47.

`Cc1cc(C)n(-c2cc(NC(=O)CN3CCN(C)CC3)nc(-c3ccc(C)o3)n2)n1` registered an inhibition constant Ki at Adenosine receptor A2a [2] of 131 nM. Moreover, the Ratio Ki in the data set filed under Homo sapiens amounted to 71. Moreover, half-maximal inhibition in data set [3] (IC50) required 950 nM. In addition, the Inhibition entry at Cytochrome P450 2D6 and on Cytochrome P450 3A4 was “Not Active” throughout.

`CCN(CC)[C@H]1CCN(CC(=O)Nc2cc(-n3nc(C)cc3C)nc(-c3ccc(C)o3)n2)C1`: the Ki was determined as 4.4 nM on Adenosine receptor A2a [1], 2600 nM at Adenosine receptor A1 and 155 nM on Adenosine receptor A2a [2]. In addition, in the data set listed under Homo sapiens, the Ratio Ki stood at 591.

As for `Cc1cc(C)n(-c2cc(NC(=O)CN3CCCC3)nc(-c3ccc(C)o3)n2)n1`, the Ki on Adenosine receptor A2a [1] was found to be 8.6 nM; at Adenosine receptor A1, 347 nM. Besides, in the data set filed under Homo sapiens, the Ratio Ki was 40.

With `CC(=O)N1CCN(CC(=O)Nc2cc(-n3nc(C)cc3C)nc(-c3ccc(C)o3)n2)CC1`, the inhibitory constant (Ki) at Adenosine receptor A2a [1] was 3.6 nM; at Adenosine receptor A1, 540 nM; on Adenosine receptor A2a [2], 170 nM. The Ratio Ki in the data set listed under Homo sapiens turned out to be 150.

Regarding `Cc1cc(C)n(-c2cc(NC(=O)CN3CC[C@@H](N(C)C)C3)nc(-c3ccc(C)o3)n2)n1`, the Ki was determined as 4 nM at Adenosine receptor A2a [1] and 262 nM at Adenosine receptor A1. Also, the Ratio Ki in the data set filed under Homo sapiens was determined as 66.

For the molecule `Cc1cc(C)n(-c2cc(NC(=O)CC3CCN(C)CC3)nc(-c3ccc(C)o3)n2)n1`, the Ki came to 5.4 nM on Adenosine receptor A2a [1], 1020 nM on Adenosine receptor A1 and 103 nM on Adenosine receptor A2a [2].

With `Cc1cc(C)n(-c2cc(NC(=O)CN3CCC[C@H](CN(C)C)C3)nc(-c3ccc(C)o3)n2)n1`, the Ki at Adenosine receptor A2a [1] turned out to be 10 nM; on Adenosine receptor A1 it was 890 nM; at Adenosine receptor A2a [2], 87 nM. In the data set listed under Homo sapiens, the Ratio Ki worked out at 89.

As to `CCN[C@H]1CCN(CC(=O)Nc2cc(-n3nc(C)cc3C)nc(-c3ccc(C)o3)n2)C1`, the inhibition constant Ki at Adenosine receptor A2a [1] was 2.5 nM; on Adenosine receptor A1 it was 370 nM; on Adenosine receptor A2a [2], 37 nM. Further, in the data set listed under Homo sapiens, the Ratio Ki was 148. Besides, the concentration for half-maximal inhibition (IC50) in data set [3] was 420 nM.

With `Cc1cc(C)n(-c2cc(NC(=O)CN3CCCN(C)CC3)nc(-c3ccc(C)o3)n2)n1`, the values for the inhibitory constant (Ki) at Adenosine receptor A2a [1], on Adenosine receptor A1 and at Adenosine receptor A2a [2] were 10 nM, 2100 nM and 46.7 nM, respectively. Besides, in the data set listed under Homo sapiens, the Ratio Ki was determined as 210. In data set [3], this molecule displayed an IC50 of 285 nM.

As for `Cc1cc(C)n(-c2cc(NC(=O)CN3CCCOCC3)nc(-c3ccc(C)o3)n2)n1`, the inhibition constant Ki on Adenosine receptor A2a [1] stood at 6 nM; at Adenosine receptor A1, 630 nM; at Adenosine receptor A2a [2] it was 230 nM. The Ratio Ki in the data set listed under Homo sapiens worked out at 105.

For the molecule `Cc1cc(C)n(-c2cc(NC(=O)CCN(C)C)nc(-c3ccc(C)o3)n2)n1`, the results for the Ki on Adenosine receptor A2a [1], at Adenosine receptor A1 and at Adenosine receptor A2a [2] were 2.1 nM, 210 nM and 43 nM, respectively.

Regarding `Cc1cc(C)n(-c2cc(NC(=O)CN3CCC(CN(C)C)CC3)nc(-c3ccc(C)o3)n2)n1`, the Ki on Adenosine receptor A2a [1] came to 2.9 nM; on Adenosine receptor A1, 380 nM; on Adenosine receptor A2a [2] it was 25 nM. In addition, the Ratio Ki in the data set listed under Homo sapiens turned out to be 131. This molecule had an IC50 in data set [3] of 1670 nM.
